Compound activity: PubChem, several laboratories
Hits are enriched below; roughly 4.8% of the tested compounds scored in any of these assays.
NF-kB neuron act: NF-kB expression increase, human neuronal cells | NF-kB reporter expression; stronger effect = higher value | fold change at 12.5 µM | actives 1.6% (n = 190,000); in the data active = fold change above about 3.3
FLuc inhib CS: inhibits firefly luciferase, flagging false hits in luciferase inhibition screens; P08659; ATPLite firefly luciferase biochemical luminescence, 10 min; inhibition, % at 10 µM; actives 1.5% (n = 200,000); AID 1006;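 active = inhibition above about 50% when tested at 10 µM, limit read from the data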
Target sequence (P08659 whole entry, looked up): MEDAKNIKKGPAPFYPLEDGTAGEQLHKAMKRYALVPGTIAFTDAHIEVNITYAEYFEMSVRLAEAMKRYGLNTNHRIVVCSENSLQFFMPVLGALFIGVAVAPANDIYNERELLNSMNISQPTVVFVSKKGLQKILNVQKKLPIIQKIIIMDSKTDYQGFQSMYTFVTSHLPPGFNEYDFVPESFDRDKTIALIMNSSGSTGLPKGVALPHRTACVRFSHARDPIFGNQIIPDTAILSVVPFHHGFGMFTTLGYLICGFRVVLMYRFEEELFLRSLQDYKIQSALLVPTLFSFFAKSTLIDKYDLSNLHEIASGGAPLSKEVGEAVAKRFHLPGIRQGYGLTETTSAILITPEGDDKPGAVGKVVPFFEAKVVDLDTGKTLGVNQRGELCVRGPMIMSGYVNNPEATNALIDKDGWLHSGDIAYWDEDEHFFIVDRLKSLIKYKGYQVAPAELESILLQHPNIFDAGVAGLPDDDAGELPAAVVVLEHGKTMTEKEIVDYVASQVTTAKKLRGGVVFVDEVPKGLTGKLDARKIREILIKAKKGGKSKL
APP transl inh: APP translation inhibition. actives 0.82% (n = 190,000). inhibition, % at 2 µM. SH-SY5Y APP 5'UTR-luciferase reporter, luminescence;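 active = inhibition above a set limit, derived from the sample mean plus 3 SD, cut at about 45% in these data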
APP 5'UTR act: activates APP 5'UTR luciferase reporter | SH-SY5Y APP 5'UTR luciferase reporter, luminescence; zero percent = DMSO vehicle wells | activation, % at 2 µM | actives 1% (n = 190,000) | AID 1276;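 active = activation above a set limit, based on mean plus 3 SD of controls, cut at about 140% in these data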
STAT1 act: activators of IFN-gamma induced STAT1 signaling; NIH 3T3 STAT1-luciferase reporter, luminescence; 100% = IFN-gamma alone, no compound; activation (% of control), % at 5.5 µM; actives 2.6% (n = 200,000);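 active = activation above the screen-wide mean activation plus 3 SD, cut at about 130% in these data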
FLuc act counter: firefly luciferase counter-screen for stimulation assays; ATPlite luciferase biochemical, luminescence, 10 min; 0 = ATP-free wells, 1 = DMSO control; 200,000 tested, under 10 active; AID 1027; activation factor at 10 µM;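 active = luciferase activation factor, scaled between plate controls, of at least 2 with compound at 10 µM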
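System: Luciferase/luciferin detection reagent, cell-free biochemical luciferase assay | Medium: PBS buffer for ATP | Dosing: Test compounds dosed from 2 mM stocks in 100% DMSO | Timing: 10 min at ambient temperature | Signal: Luminescence measurement of luciferase light output | Evaluation: Luciferase activation, seen as luminescence increase over controls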
A number is an active result; . = inactive; / = no result given.

SMILES	NF-kB neuron act	FLuc inhib CS	APP transl inh	APP 5'UTR act	STAT1 act	FLuc act counter
NS(=O)(=O)c1ccc2nc(NC(=O)c3ccncc3)sc2c1	/	63.6	.	.	.	.
O=C(c1ccco1)N1CCn2c1nc1ccccc12	.	.	.	.	.	.
O=C(N/N=C\c1ccc2c(c1)OCO2)c1ccco1	.	75.1	.	.	146.8	.
O=C(/C=C/c1ccco1)Nc1ccc2c(c1)OCO2	4.6	66	.	.	.	.
Cc1ccc(C)c(OCC(O)CN2CCC(CN3C(=O)c4cccc5cccc(c45)C3=O)CC2)c1 (stereo not given)	.	.	69.3	.	.	.
CCOC(=O)C1=C(C)NC(SCC(=O)O)=NC1c1ccccc1 (stereo not given)	.	.	.	.	.	.
CC(=O)c1cccc(NC(=O)c2cc3ccccn3n2)c1	.	71.7	.	.	.	.
Cc1ccc(-c2csc(Cc3nc(-c4cc5ccccc5oc4=O)cs3)n2)cc1	.	.	.	.	.	.
COP(=O)(OC)c1nc(-c2ccccc2)oc1N1CCOCC1	.	.	.	.	.	.
COCCn1c(SCC(=O)c2ccc(Cl)cc2)nnc1C(C)C	.	.	.	.	.	.
COc1cccc(CNC(=O)CCC2CCCN(C(=O)C3=CC(=O)CC(C)(C)O3)C2)c1 (stereo not given)	.	.	.	.	.	.
O=C(NCCc1ccc(F)cc1)c1ccc([N+](=O)[O-])cc1	.	.	.	.	137.2	.
COc1cc(-c2cc(=O)c3ccccc3o2)ccc1O	.	.	.	.	134	.
CCOC(=O)c1cc(NC(=O)c2ccco2)ccc1N1CCOCC1	.	.	.	.	.	.
O=C(COC(=O)CNC(=O)c1ccccc1)Nc1ccc(F)c([N+](=O)[O-])c1	.	.	.	.	.	.
CC(C)(C)c1ccc(S(=O)(=O)N2CCSC2)cc1	.	.	.	.	.	.
Cc1nn(-c2ccccc2)c(Cl)c1/C=N/Nc1ccc(Cl)c(C(=O)O)c1	10.1	86.7	.	.	.	.
COc1cc(/C=N/Nc2nc(Nc3ccccc3)nc(N3CCCCC3)n2)ccc1OCC(=O)O	.	51	.	.	.	.
c1ccc(-c2onc3cc4c(cc23)OCCO4)cc1	3.8	.	.	.	146	.
O=C(COc1c(Br)cc(Br)c2cccnc12)N1CCCCC1	.	.	.	.	.	.
COc1ccc2nc(-c3cccc(N)c3)[nH]c2c1	.	87	.	.	.	.
CC(Sc1n[nH]c(N)n1)C(=O)Nc1ccc(Cl)cn1 (stereo not given)	.	.	.	.	.	.
O=C(/C=C/c1ccc([N+](=O)[O-])cc1)NCCc1ccc(F)cc1	.	.	.	.	.	.
O=C(Nc1nc(=O)c2ccccc2s1)c1ccccc1	3.6	60	.	.	138	.
C/C(=N\Nc1ccc([N+](=O)[O-])cc1)c1ccc2c(c1)OCO2	.	.	.	.	136	.
SMILES	NF-kB neuron act	FLuc inhib CS	APP transl inh	APP 5'UTR act	STAT1 act	FLuc act counter
CON1C(=O)C(=O)N(OC)C2CCCCC21 (stereo not given)	.	.	.	.	.	.
O=C(Cc1ccccc1)Nc1nonc1NC(=O)c1ccccc1	3.7	.	.	.	.	.
O=C(/C=C/Nc1ccc(F)cc1F)c1cccs1	3.83	97.7	.	.	.	.
CN(C)c1ccc(-n2cc3c(=O)n(C)c(=O)n(C)c3c2)cc1	.	.	.	.	134	.
CN(C)c1ccc(C(C#N)c2ccccc2)nn1 (stereo not given)	.	.	.	.	.	.
Cc1ccc2nc(CSc3nc(C)ccc3C#N)[nH]c2c1	.	65	.	.	139	.
N/C(=N\OC(=O)CCCOc1ccccc1)c1cccc([N+](=O)[O-])c1	.	.	.	.	.	.
O=C(NC1CCCCCCC1)c1ccc2c(c1)OCO2	6.9	.	.	153	.	.
CCCN(CCC)C(=O)CCSCCC(=O)N(CCC)CCC	.	.	.	.	.	.
O=C(Oc1ccc(-c2cnc3ccccc3n2)cc1)c1cc([N+](=O)[O-])ccc1Cl	.	.	.	.	.	.
C=C(C)COc1ccc(-c2[nH]ncc2-c2ccc(Br)cc2)c(O)c1	.	.	79	.	.	.
Cc1ccc2nc(SCC(=O)N3CCCC3)[nH]c2c1	.	.	.	.	144	.
Cc1ccc(C(=O)c2cc([N+](=O)[O-])ccc2N2CCOCC2)cc1C	.	.	93.3	.	.	.
CCOC(=O)c1ccc(NC(=O)COc2ccccc2CNC2CCCC2)cc1	.	.	.	.	.	.
COc1ccccc1N/C=C/c1onc(C)c1[N+](=O)[O-]	.	59	.	142	.	.
Cc1ccc(S(=O)(=O)N(C)/N=C/C=C/c2ccccc2)cc1	.	.	.	.	.	.
COC(=O)c1cccc(NC(=O)/C=C/c2ccc3c(c2)OCO3)c1	.	69	.	.	.	.
Cc1c(=O)n(OCc2ccccc2F)c2ccccc2[n+]1[O-]	5.19	.	.	.	.	.
C/C(=N/NC(=O)CNC(=O)c1ccccn1)c1cccc([N+](=O)[O-])c1	.	.	.	.	.	.
CC(=O)c1ccc2noc(-c3ccccc3)c2c1	.	.	.	.	.	.
Cc1ccc(/C=C2\SC(=S)N(CCCC(=O)Nc3ccccn3)C2=O)cc1	.	.	55	.	.	.
Cc1ccccc1Oc1cc(-n2ncc(Cl)c(Cl)c2=O)ncn1	.	.	95	.	.	.
COc1ccc(C2CC(=O)c3ccccc3O2)cc1 (stereo not given)	3.8	.	.	.	.	.
COc1cc(/C=C/c2noc(-c3ccccc3O)n2)cc(OC)c1OC	.	.	.	.	.	.
Cc1cc(N)n2ncc(-c3ccc(Cl)cc3)c2n1	.	.	.	.	140	.
SMILES	NF-kB neuron act	FLuc inhib CS	APP transl inh	APP 5'UTR act	STAT1 act	FLuc act counter
Cc1ccc(C2C(C#N)=C(N)Oc3c2sc2ccccc32)o1 (stereo not given)	.	.	.	.	.	.
CN(c1ccccc1)S(=O)(=O)c1cccc(C(=O)OCC(=O)NCc2ccc3c(c2)OCO3)c1	.	.	.	.	.	.
O=C(O)c1cc(N/N=C/c2ccc(OCc3ccccc3)cc2)ccc1Cl	.	.	.	.	134.0	.
Nc1nnc(-c2cc3ccccc3oc2=O)s1	.	.	.	.	131	.
O=C(NC(=S)NCC1CCCO1)c1ccc([N+](=O)[O-])cc1 (stereo not given)	.	.	.	.	.	.
COC(/C=C/Nc1ccc(Br)cc1)=C(C#N)C#N	.	.	.	.	.	.
Cc1ccc(-c2nc3ccccc3[nH]2)cc1NC(=O)c1ccco1	.	.	.	.	.	.
O=C(O)CC(CNS(=O)(=O)c1ccccc1)c1ccccc1 (stereo not given)	.	.	.	.	.	.
